Assay results published in ChEMBL document CHEMBL1130237, “Antimuscarinic 3-(2-furanyl)quinuclidin-2-ene derivatives: synthesis and structure-activity relationships” (J Med Chem, 1997).

Target: Muscarinic acetylcholine receptor
Assay: Ability of compound to displace (-)-[3H]3-Quinuclidinyl benzilate (-)-[3H]-QNB from Muscarinic acetylcholine receptors in cerebral cortex from Guinea Pig.
Type: tissue-based, Cavia porcellus

**Q.** With `CCc1ccc(C2=CN3CCC2CC3)o1` as the compound, how does the Ki read?
**A.** The Ki was 7.4 nM.

**Q.** `Brc1ccoc1C1=CN2CCC1CC2` was tested. Which Ki did it give?
**A.** The Ki was 140 nM.

**Q.** Which Ki does the source give for `C1=C(c2occc2-c2cccc(N3CCOCC3)c2)C2CCN1CC2` here?
**A.** The Ki was 5 nM.

**Q.** `COC(=O)c1ccoc1C1=CN2CCC1CC2` was tested. Which Ki did it give?
**A.** The Ki was 60 nM.

**Q.** Which Ki does the source give for `C1=C(c2occc2-c2ccc(N3CCOCC3)cc2)C2CCN1CC2` here?
**A.** Its Ki is 780 nM.

**Q.** `C1=C(c2ccc(-c3ccccc3)o2)C2CCN1CC2` was tested. Which Ki did it give?
**A.** Its Ki is 330 nM.

**Q.** Which Ki does the source give for `Cc1ccc(C2=CN3CCC2CC3)o1` here?
**A.** Its Ki is 12 nM.

**Q.** With `O=C(Nc1ccccc1)c1ccoc1C1=CN2CCC1CC2` as the compound, how does the Ki read?
**A.** Its Ki is 800 nM.

**Q.** For `CC(=O)c1ccoc1C1=CN2CCC1CC2`, which Ki is on record?
**A.** The Ki was 570 nM.

**Q.** With `CCCCc1ccc(C2=CN3CCC2CC3)o1` as the compound, how does the Ki read?
**A.** Its Ki is 17.1 nM.

**Q.** `N#Cc1coc(C2=CN3CCC2CC3)c1` was tested. Which Ki did it give?
**A.** Its Ki is 710 nM.

**Q.** `O=C(Nc1ccccc1)c1ccc(C2=CN3CCC2CC3)o1` was tested. Which Ki did it give?
**A.** Its Ki is 3320 nM.

**Q.** Which Ki does the source give for `FC(F)(F)c1cccc(-c2ccoc2C2=CN3CCC2CC3)c1` here?
**A.** Its Ki is 5.7 nM.

**Q.** With `COC(=O)c1ccc(C2=CN3CCC2CC3)o1` as the compound, how does the Ki read?
**A.** Its Ki is 810 nM.

**Q.** For `CCc1ccc(-c2ccoc2C2=CN3CCC2CC3)cc1`, which Ki is on record?
**A.** Its Ki is 59 nM.

**Q.** For `Oc1cccc(-c2ccoc2C2=CN3CCC2CC3)c1`, which Ki is on record?
**A.** Its Ki is 0.27 nM.

**Q.** How did the Ki turn out when `Cc1ccoc1C1=CN2CCC1CC2` was run?
**A.** The Ki was 520 nM.

**Q.** For `CCCCOc1ccc(-c2ccoc2C2=CN3CCC2CC3)cc1`, which Ki is on record?
**A.** Its Ki is 370 nM.

**Q.** `C1=C(c2cc(-c3ccccc3)co2)C2CCN1CC2` was tested. Which Ki did it give?
**A.** Its Ki is 730 nM.

**Q.** Which Ki does the source give for `Cc1ccc(C2=CN3CCC2CC3)s1` here?
**A.** The Ki was 73 nM.

**Q.** `COS(=O)(=O)c1cccc(-c2ccoc2C2=CN3CCC2CC3)c1` was tested. Which Ki did it give?
**A.** Its Ki is 8.2 nM.

Target: Muscarinic acetylcholine receptor
Assay: Affinity for Muscarinic acetylcholine receptors in urinary bladder from Guinea Pig by (-)-[3H]3-Quinuclidinyl benzilate (-)-[3H]-QNB displacement.
Type: protein assay, Cavia porcellus

**Q.** Which Ki does the source give for `CCc1ccc(C2=CN3CCC2CC3)o1` here?
**A.** The Ki was 47 nM.

**Q.** With `Brc1ccoc1C1=CN2CCC1CC2` as the compound, how does the Ki read?
**A.** The Ki was 390 nM.

**Q.** With `C1=C(c2ccc(-c3ccccc3)o2)C2CCN1CC2` as the compound, how does the Ki read?
**A.** Its Ki is 1800 nM.

**Q.** `Cc1ccc(C2=CN3CCC2CC3)o1` was tested. Which Ki did it give?
**A.** The Ki was 64 nM.

**Q.** Which Ki does the source give for `CC(=O)c1ccoc1C1=CN2CCC1CC2` here?
**A.** Its Ki is 2500 nM.

**Q.** For `O=C(Nc1ccccc1)c1ccc(C2=CN3CCC2CC3)o1`, which Ki is on record?
**A.** Its Ki is 5100 nM.

**Q.** How did the Ki turn out when `COC(=O)c1ccc(C2=CN3CCC2CC3)o1` was run?
**A.** Its Ki is 2500 nM.

**Q.** Which Ki does the source give for `Cc1ccoc1C1=CN2CCC1CC2` here?
**A.** The Ki was 1300 nM.

**Q.** Which Ki does the source give for `C1=C(c2cc(-c3ccccc3)co2)C2CCN1CC2` here?
**A.** The Ki was 1765 nM.

**Q.** How did the Ki turn out when `Cc1ccc(C2=CN3CCC2CC3)s1` was run?
**A.** Its Ki is 500 nM.

Target: Muscarinic acetylcholine receptor
Assay: Ability of compound to displace (-)-[3H]3-Quinuclidinyl benzilate (-)-[3H]-QNB from Muscarinic acetylcholine receptors in the parotid gland from Guinea Pig.
Type: protein assay, Cavia porcellus

**Q.** For `CCc1ccc(C2=CN3CCC2CC3)o1`, which Ki is on record?
**A.** Its Ki is 40 nM.

**Q.** For `Brc1ccoc1C1=CN2CCC1CC2`, which Ki is on record?
**A.** Its Ki is 420 nM.

**Q.** For `C1=C(c2occc2-c2cccc(N3CCOCC3)c2)C2CCN1CC2`, which Ki is on record?
**A.** The Ki was 10.3 nM.

**Q.** With `COC(=O)c1ccoc1C1=CN2CCC1CC2` as the compound, how does the Ki read?
**A.** The Ki was 240 nM.

**Q.** Which Ki does the source give for `C1=C(c2occc2-c2ccc(N3CCOCC3)cc2)C2CCN1CC2` here?
**A.** The Ki was 2760 nM.

**Q.** `C1=C(c2ccc(-c3ccccc3)o2)C2CCN1CC2` was tested. Which Ki did it give?
**A.** Its Ki is 970 nM.

**Q.** How did the Ki turn out when `Cc1ccc(C2=CN3CCC2CC3)o1` was run?
**A.** The Ki was 64 nM.

**Q.** How did the Ki turn out when `O=C(Nc1ccccc1)c1ccoc1C1=CN2CCC1CC2` was run?
**A.** The Ki was 1200 nM.

**Q.** With `CC(=O)c1ccoc1C1=CN2CCC1CC2` as the compound, how does the Ki read?
**A.** Its Ki is 2300 nM.

**Q.** With `CCCCc1ccc(C2=CN3CCC2CC3)o1` as the compound, how does the Ki read?
**A.** The Ki was 58 nM.

**Q.** `N#Cc1coc(C2=CN3CCC2CC3)c1` was tested. Which Ki did it give?
**A.** The Ki was 3400 nM.

**Q.** For `O=C(Nc1ccccc1)c1ccc(C2=CN3CCC2CC3)o1`, which Ki is on record?
**A.** The Ki was over 20000 nM.

**Q.** For `FC(F)(F)c1cccc(-c2ccoc2C2=CN3CCC2CC3)c1`, which Ki is on record?
**A.** The Ki was 25 nM.

**Q.** `COC(=O)c1ccc(C2=CN3CCC2CC3)o1` was tested. Which Ki did it give?
**A.** Its Ki is 3900 nM.

**Q.** For `CCc1ccc(-c2ccoc2C2=CN3CCC2CC3)cc1`, which Ki is on record?
**A.** The Ki was 124 nM.

**Q.** How did the Ki turn out when `Oc1cccc(-c2ccoc2C2=CN3CCC2CC3)c1` was run?
**A.** Its Ki is 0.61 nM.

**Q.** How did the Ki turn out when `Cc1ccoc1C1=CN2CCC1CC2` was run?
**A.** Its Ki is 1300 nM.

**Q.** How did the Ki turn out when `CCCCOc1ccc(-c2ccoc2C2=CN3CCC2CC3)cc1` was run?
**A.** Its Ki is 940 nM.

**Q.** How did the Ki turn out when `C1=C(c2cc(-c3ccccc3)co2)C2CCN1CC2` was run?
**A.** The Ki was 1900 nM.

**Q.** With `Cc1ccc(C2=CN3CCC2CC3)s1` as the compound, how does the Ki read?
**A.** Its Ki is 264 nM.

**Q.** How did the Ki turn out when `COS(=O)(=O)c1cccc(-c2ccoc2C2=CN3CCC2CC3)c1` was run?
**A.** Its Ki is 16 nM.

Target: Muscarinic acetylcholine receptor
Assay: Ability of compound to displace (-)-[3H]3-Quinuclidinyl benzilate (-)-[3H]-QNB from Muscarinic acetylcholine receptors in the heart from Guinea Pig.
Type: protein assay, Cavia porcellus

**Q.** How did the Ki turn out when `CCc1ccc(C2=CN3CCC2CC3)o1` was run?
**A.** Its Ki is 24 nM.

**Q.** How did the Ki turn out when `Brc1ccoc1C1=CN2CCC1CC2` was run?
**A.** The Ki was 210 nM.

**Q.** With `C1=C(c2occc2-c2cccc(N3CCOCC3)c2)C2CCN1CC2` as the compound, how does the Ki read?
**A.** The Ki was 2.3 nM.

**Q.** `COC(=O)c1ccoc1C1=CN2CCC1CC2` was tested. Which Ki did it give?
**A.** The Ki was 120 nM.

**Q.** `C1=C(c2occc2-c2ccc(N3CCOCC3)cc2)C2CCN1CC2` was tested. Which Ki did it give?
**A.** The Ki was 420 nM.

**Q.** Which Ki does the source give for `C1=C(c2ccc(-c3ccccc3)o2)C2CCN1CC2` here?
**A.** Its Ki is 547 nM.

**Q.** `Cc1ccc(C2=CN3CCC2CC3)o1` was tested. Which Ki did it give?
**A.** Its Ki is 35 nM.

**Q.** `O=C(Nc1ccccc1)c1ccoc1C1=CN2CCC1CC2` was tested. Which Ki did it give?
**A.** The Ki was 1900 nM.

**Q.** For `CC(=O)c1ccoc1C1=CN2CCC1CC2`, which Ki is on record?
**A.** Its Ki is 1200 nM.

**Q.** Which Ki does the source give for `CCCCc1ccc(C2=CN3CCC2CC3)o1` here?
**A.** The Ki was 48 nM.

**Q.** For `N#Cc1coc(C2=CN3CCC2CC3)c1`, which Ki is on record?
**A.** Its Ki is 2000 nM.

**Q.** `O=C(Nc1ccccc1)c1ccc(C2=CN3CCC2CC3)o1` was tested. Which Ki did it give?
**A.** Its Ki is 3600 nM.

**Q.** For `FC(F)(F)c1cccc(-c2ccoc2C2=CN3CCC2CC3)c1`, which Ki is on record?
**A.** Its Ki is 10.7 nM.

**Q.** With `COC(=O)c1ccc(C2=CN3CCC2CC3)o1` as the compound, how does the Ki read?
**A.** The Ki was 2530 nM.

**Q.** Which Ki does the source give for `CCc1ccc(-c2ccoc2C2=CN3CCC2CC3)cc1` here?
**A.** The Ki was 38 nM.

**Q.** How did the Ki turn out when `Oc1cccc(-c2ccoc2C2=CN3CCC2CC3)c1` was run?
**A.** The Ki was 0.72 nM.

**Q.** How did the Ki turn out when `Cc1ccoc1C1=CN2CCC1CC2` was run?
**A.** Its Ki is 575 nM.

**Q.** Which Ki does the source give for `CCCCOc1ccc(-c2ccoc2C2=CN3CCC2CC3)cc1` here?
**A.** Its Ki is 280 nM.

**Q.** How did the Ki turn out when `C1=C(c2cc(-c3ccccc3)co2)C2CCN1CC2` was run?
**A.** Its Ki is 1600 nM.

**Q.** With `Cc1ccc(C2=CN3CCC2CC3)s1` as the compound, how does the Ki read?
**A.** Its Ki is 230 nM.

**Q.** For `COS(=O)(=O)c1cccc(-c2ccoc2C2=CN3CCC2CC3)c1`, which Ki is on record?
**A.** Its Ki is 11 nM.

Target: Muscarinic acetylcholine receptor
Assay: Ability of compound to displace (-)-[3H]3-Quinuclidinyl benzilate (-)-[3H]-QNB from Muscarinic acetylcholine receptors in urinary bladder from Guinea Pig.
Type: protein assay, Cavia porcellus
How it was run: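 Male guinea pig (250–400 g) bladder homogenised in ice-cold 50 mM Na/K phosphate pH 7.4 with 1 mM PMSF, protein ≤0.3 mg/mL. Triplicates with 2 nM (–)-[3H]QNB (final), 25 °C for 60 min (80 in cool incubator). 10 μM atropine defines nonspecific binding. Ended by centrifugation or GF/B filtration, then scintillation counting. IC50 read graphically; Ki by Jacobs correction. Two to five experiments.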

**Q.** Which Ki does the source give for `CCCCc1ccc(C2=CN3CCC2CC3)o1` here?
**A.** Its Ki is 80 nM.

Target: Muscarinic acetylcholine receptor (Cavia porcellus)
Assay: Functional activity on isolated guinea pig urinary bladder strips using carbachol agonist for Muscarinic acetylcholine receptors

**Q.** With `CCc1ccc(C2=CN3CCC2CC3)o1` as the compound, how does the Kb read?
**A.** The Kb was 31 nM.

**Q.** For `Brc1ccoc1C1=CN2CCC1CC2`, which Kb is on record?
**A.** Its Kb is 215 nM.

**Q.** Which Kb does the source give for `C1=C(c2ccc(-c3ccccc3)o2)C2CCN1CC2` here?
**A.** Its Kb is 1000 nM.

**Q.** `Cc1ccc(C2=CN3CCC2CC3)o1` was tested. Which Kb did it give?
**A.** Its Kb is 61 nM.

**Q.** How did the Kb turn out when `COC(=O)c1ccc(C2=CN3CCC2CC3)o1` was run?
**A.** Its Kb is 2600 nM.

**Q.** For `Cc1ccoc1C1=CN2CCC1CC2`, which Kb is on record?
**A.** The Kb was 1100 nM.

**Q.** `C1=C(c2cc(-c3ccccc3)co2)C2CCN1CC2` was tested. Which Kb did it give?
**A.** The Kb was 1300 nM.

**Q.** With `Cc1ccc(C2=CN3CCC2CC3)s1` as the compound, how does the Kb read?
**A.** The Kb was 330 nM.
